According to article PMC7476277 (Thorax, 2020):
“Also recorded” adds a separate entry of the source.

Legend:
[1] = tested on: CBMCs co-cultured with NHLFs; test: CBMC:NHLF co-culture, fibroblast-mediated MC survival and fibroblast numbers; assay type: cell-based, human; settings: 10 nM, day 14
Outline: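 CBMCs and normal human lung fibroblasts were cultured alone or co-cultured at 1:1 for up to 21 days. Media lacked SCF and IL-6 and held test compound, DMSO vehicle, anti-SCF (67 nM) or goat IgG isotype (67 nM). At each time point, viability dye plus anti-ckit APC staining; viable ckit+ (MC) and ckit− (fibroblast) cells counted in a fixed volume by flow cytometry. Day-14 % inhibition vs isotype/vehicle; 3 experiments, 2 MC donors.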

[2] = biological target: ckit (Homo sapiens, UniProt P10721); test: rhSCF-mediated ckit phosphorylation in CBMCs; assay type: cell-based; settings: 4 nM rhSCF, 10 min stimulation
[3] = tested on: CCL2 release from CBMCs; test: rhSCF-induced CCL2 release from MCs; assay type: cell-based; settings: Homo sapiens, 72 h, read-out: IC50, inhibition of CCL2 release
Outline: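 CBMCs stimulated 3 days with 4 nM rhSCF together with test compound, DMSO vehicle, anti-SCF pAb (positive control) or goat IgG isotype. CCL2 in culture supernatants quantified by MesoScale Discovery electrochemiluminescence. Mean (SE) of 3 separate experiments.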

[4] = tested on: rat bleomycin model; test: rat bleomycin model of lung fibrosis; assay type: in vivo; settings: 60 mg/kg daily oral
Outline: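 Male CD rats, 6–8 weeks old, given intratracheal bleomycin sulphate 0.9 U/kg or saline 1 mL/kg under isoflurane on day 0. Test compound 60 mg/kg, or water vehicle, by daily oral gavage on days 0–13. Day 14: Giemsa-stained lung sections counted for MCs per lung area. H&E and Masson's trichrome images analysed for parenchymal tissue density (HDFm). Collagen proportion by trichrome image analysis, 5 sections/animal. n=5–9/group; Kruskal-Wallis.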

[5] = read-out: maximum plasma concentration achieved at steady state (cmax); 150 mg twice daily dosing; cited from earlier work
[6] = tested on: normal human lung fibroblasts (NHLFs); test: bFGF-induced fibroblast proliferation; assay type: cell-based; settings: 100pM bFGF, 48 hours
Outline: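 Normal human lung fibroblasts stimulated 48 h with recombinant human bFGF (100pM) plus test compound or DMSO vehicle. Proliferation measured by 3H-thymidine incorporation (counts per minute). Mean (SE) of three separate experiments.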

[7] = tested on: cord blood-derived mast cells (CBMCs); test: recombinant SCF-mediated CBMC survival; assay type: cell-based, human; settings: 4 nM rhSCF, 7 days
Outline: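 Cord blood–derived MCs, differentiated from CD133+ precursors, cultured 7 days with 4 nM rhSCF plus test compound or DMSO vehicle. Then stained with viability dye and anti-ckit APC; viable ckit-positive MCs in a fixed volume counted by flow cytometry and compared with control. Mean (SE) of three separate experiments.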

Sequence of ckit (P10721 26-976): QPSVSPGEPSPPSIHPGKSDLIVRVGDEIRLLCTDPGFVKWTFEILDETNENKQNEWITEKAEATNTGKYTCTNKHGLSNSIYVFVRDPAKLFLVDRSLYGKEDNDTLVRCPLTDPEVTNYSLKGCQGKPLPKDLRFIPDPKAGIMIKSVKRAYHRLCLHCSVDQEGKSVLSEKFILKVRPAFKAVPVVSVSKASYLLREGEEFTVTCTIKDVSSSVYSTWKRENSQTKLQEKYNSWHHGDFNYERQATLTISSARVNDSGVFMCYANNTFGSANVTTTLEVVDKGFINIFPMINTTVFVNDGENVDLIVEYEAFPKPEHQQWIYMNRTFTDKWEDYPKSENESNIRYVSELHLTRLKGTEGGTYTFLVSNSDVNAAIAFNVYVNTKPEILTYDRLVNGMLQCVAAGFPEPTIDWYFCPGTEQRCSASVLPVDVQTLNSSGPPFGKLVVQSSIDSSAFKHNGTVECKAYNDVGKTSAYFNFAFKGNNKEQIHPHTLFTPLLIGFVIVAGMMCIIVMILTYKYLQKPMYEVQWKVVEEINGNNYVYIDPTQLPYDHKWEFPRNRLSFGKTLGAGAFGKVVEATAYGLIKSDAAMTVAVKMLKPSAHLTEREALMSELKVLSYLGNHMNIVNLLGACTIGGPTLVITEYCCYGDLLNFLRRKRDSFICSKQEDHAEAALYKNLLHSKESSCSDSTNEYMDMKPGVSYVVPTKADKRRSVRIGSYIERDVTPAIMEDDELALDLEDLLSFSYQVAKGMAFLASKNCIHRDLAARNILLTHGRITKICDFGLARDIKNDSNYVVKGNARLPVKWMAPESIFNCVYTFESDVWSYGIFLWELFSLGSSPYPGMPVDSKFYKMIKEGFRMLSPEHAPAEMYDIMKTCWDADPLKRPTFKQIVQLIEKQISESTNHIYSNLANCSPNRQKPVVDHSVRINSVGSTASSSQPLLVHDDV

| SMILES | effect on fibroblast-mediated MC survival (in words) [1] | extent of inhibition of ckit phosphorylation (in words) [2] | IC50 [3] [nM] | effect on bleomycin-induced increase in lung MCs (number per area lung) ([4]; day 0-13, read-out day 14, 60 mg/kg) | effect on collagen (col1a1) mRNA expression in lung ([4]; day 14) | effect on fibronectin (fn1) mRNA expression in lung ([4]; day 14) | effect on collagen content by Masson's trichrome (MTC) ([4]; day 14, 60 mg/kg) | effect on histamine levels in lung homogenates ([4]; day 14, 60 mg/kg) | effect on lung hydroxyproline levels ([4]; day 14, 60 mg/kg) | effect on high tissue density frequency (HDFm) in lung parenchyma ([4]; day 14, vs bleomycin vehicle control, 60 mg/kg) | Cmax [5] [nM] | effect on bFGF-mediated fibroblast proliferation (in words) [6] | effect on rhSCF-mediated MC survival (in words) [7] |
| --- | --- | --- | --- | --- | --- | --- | --- | --- | --- | --- | --- | --- | --- |
| COC(=O)c1ccc2c(c1)NC(=O)/C2=C(\Nc1ccc(N(C)C(=O)CN2CCN(C)CC2)cc1)c1ccccc1 [nintedanib] | inhibited survival | fully inhibited | 12.2 | ablated; also recorded: inhibited | no significant effect | no significant effect | trend towards decreased collagen; also recorded: not statistically significant | reduction in the levels of histamine in lung homogenates, although this did not reach statistical significance | no significant effect | significantly decreased; also recorded: inhibited | 70 |  |  |
| Cc1ccc(=O)n(-c2ccccc2)c1 [pirfenidone] |  |  |  |  |  |  |  |  |  |  |  | no impact | no impact |
